Rows were chosen to be rich in hits. Some 1.4% of all compounds tested hit in one or more screens of this group.
A3A deaminase = human APOBEC3A DNA deaminase inhibition; AID 493011; recombinant A3A, FAM/TAMRA ssDNA deamination fluorescence; P31941; inhibition, % at 20 µM; 330,000 compounds, 0.41% hits;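 active = at least 40% inhibition at 20 µM here, with at most 30% in a related deaminase screen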;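 note: plate controls were A3A with DMSO for no effect and wells lacking A3A enzyme for full effect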
APJ agonist = APJ receptor agonism; activation, % at 20 µM; AID 2520; CHO-K1 APJ PathHunter beta-arrestin, luminescence; 0% DMSO wells, 100% apelin; P35414; 330,000 compounds, 0.11% hits;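 active = activation more than six SD over the plate average, tested at 20 µM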;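 note: 0% = DMSO alone and 100% = apelin-13 at 10 nM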
Target sequence (P35414 whole entry, looked up): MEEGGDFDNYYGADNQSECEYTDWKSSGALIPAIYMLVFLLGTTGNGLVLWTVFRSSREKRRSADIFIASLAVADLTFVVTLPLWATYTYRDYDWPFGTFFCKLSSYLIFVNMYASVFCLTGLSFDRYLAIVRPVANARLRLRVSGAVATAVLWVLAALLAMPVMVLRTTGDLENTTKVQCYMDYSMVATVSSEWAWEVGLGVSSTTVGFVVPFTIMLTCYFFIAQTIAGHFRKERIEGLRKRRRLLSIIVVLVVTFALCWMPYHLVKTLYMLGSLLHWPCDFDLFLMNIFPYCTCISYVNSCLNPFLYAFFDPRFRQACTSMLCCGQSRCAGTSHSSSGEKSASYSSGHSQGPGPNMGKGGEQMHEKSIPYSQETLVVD
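Assay system: engineered CHO-K1 APJ arrestin reporter cells; Amount: 1000 CHO-K1 reporter cells seeded per well; Dosing: one dose, 20 µM compound, 1% DMSO; Times: compound stimulation 90 min at 25 °C, detection 60 min; Measured by: luminescent beta-gal fragment complementation, chemiluminescent substrate; Read-out: APJ–arrestin association signal; Controls: DMSO vs Apelin-13 10 nM.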
CCR6 antag = CCR6 (human) receptor antagonism. P51684. inhibition, % at 20 µM. AID 493098. 340,000 compounds, 0.49% hits. CHO-K1 CCR6 PathHunter beta-arrestin, luminescence, CCL20-stimulated;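 active = compounds whose inhibition of the agonist-driven luminescence signal at 20 µM reaches about 50%, limit read from the data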;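 note: cells stimulated with CCL20 at 14 nM final; plate controls were DMSO with CCL20 for no effect and DMSO without agonist for full effect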
CXCR6 inh = blocks human CXCR6 beta-arrestin recruitment; CHO-K1 PathHunter CXCR6 beta-arrestin, luminescence; 360,000 compounds, 0.36% hits; AID 602244; inhibition, % at 20 µM; in the data active = inhibition above about 34%, passing the limit was not always enough;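 note: antagonist mode with CXCL16 agonist at 10 nM final; 0% = 10 nM CXCL16 with DMSO and 100% = unstimulated wells without agonist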
APOBEC3G inh = inhibitors of human APOBEC3G DNA deaminase | inhibition, % at 20 µM | recombinant A3G, ssDNA deamination FAM/TAMRA fluorescence | 330,000 compounds, 0.28% hits | Q9HC16 | AID 493012;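 active = inhibition of at least 40% at 20 µM, with no more than 30% in the related APOBEC3A deaminase screen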;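 note: plate controls were DMSO wells with A3G for no effect and wells lacking A3G enzyme for full effect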
APJ antag = blocks the human apelin receptor APJ; P35414; CHO-K1 APJ beta-arrestin complementation, luminescence; inhibition, % at 20 µM; 330,000 compounds, 0.32% hits; AID 2521;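 active = inhibition above about 40% at 20 µM, limit read from the data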;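 note: cells challenged with 10 nM apelin-13 agonist together with compound; plate controls were apelin-13 plus DMSO wells for no effect and DMSO wells lacking apelin-13 for full effect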
APJ antag confirm = confirmation of human APJ apelin receptor antagonists; shares compounds with APJ antag; inhibition, % at 20 µM; 950 compounds, 66% hits; APJ beta-arrestin recruitment, luminescence, antagonist mode; in the data active = inhibition above about 50%
The depositor's hits bear a star; x = no result shown.

SMILES	A3A deaminase	APJ agonist	CCR6 antag	CXCR6 inh	APOBEC3G inh	APJ antag	APJ antag confirm
Cc1ccc(NC(=O)CN2C(=O)N/C(=C/c3ccc(C)o3)C2=O)cc1	2	-4	-7	30	10	42*	28
NC(N)=N/N=C/c1cc([N+](=O)[O-])ccc1O	0	-11	9	17	-9	6	x
Cc1ccc(OCC(=O)Nc2ccc3c(c2)OCO3)c(C)c1	-6	-3	5	1	-5	66*	45
CCCC1=[N+](CC(=O)c2ccccc2)CCn2c(C)ccc21	-7	-7	10	-8	-9	-10	x
NC(=O)c1sc2nc(-c3ccccc3)c3c(c2c1N)CCCC3	-5	-10	11	13	-12	47*	16
O=C(NCCOC(=O)c1cccs1)c1cccnc1	0	-4	-9	3	-4	65*	25
Cc1nn(-c2ccccn2)c2c1C(c1c(F)cccc1Cl)C1=C(N2)c2ccccc2C1=O (stereo unspecified)	1	-3	x	x	2	23	x
Cc1cccc(-c2cc3c(nn2)-c2ccccc2C3=O)c1	-2	-11	42	26	-8	17	x
COc1cc(/C=C2\SC(=S)N(Nc3ncc(C(F)(F)F)cc3Cl)C2=O)ccc1O	-3	-20	68*	60*	-7	51*	105*
CC1CCCCN1C(=O)CSc1nnc(CSc2ncccn2)n1C (stereo unspecified)	0	-1	-4	0	-3	13	x
COCC(=O)N1CCC(Oc2cccc(C(=O)NCc3ccccn3)c2)CC1	-4	-3	0	-4	-4	43*	-5
CC(=O)Nc1ccc(NCc2cccs2)cc1	-12	0	10	-9	4	104*	-2
CN(C)c1ccc(/C=C2\N=C(c3ccc(Cl)c([N+](=O)[O-])c3)NC2=O)cc1	4	-10	63*	45*	-2	52*	104*
Cc1cccc(C(=O)Nc2ccc(C(=O)/C=C/c3ccncc3)cc2)c1	0	2	41	59*	-8	41*	77*
CC(=O)Nc1ccc(NC(=O)c2cc([N+](=O)[O-])cc([N+](=O)[O-])c2)cc1	2	12	13	-4	-1	-39	x
O=c1oc(-c2ccccc2NS(=O)(=O)c2ccc(F)cc2)nc2ccccc12	-5	-3	-7	3	-8	6	x
CCOC(=O)C1(C)CCN1C(=O)c1ccc(C)cc1 (stereo unspecified)	x	x	x	-3	x	x	x
Cc1ccccc1CN(C)C[C@H]1OCc2cnnn2CCCC(=O)N([C@@H](C)CO)C[C@@H]1C	x	x	x	-2	x	x	x
Cc1ccc(NC(=O)Nc2ccc3c(c2)OCO3)c(Br)c1	6	4	10	-1	21	41*	16
CN(C)S(=O)(=O)n1cc(/C=C(\NC(=O)c2ccccc2Cl)C(=O)N2CCOCC2)c2ccccc21	-5	-2	-8	0	-7	50*	23
Cc1cc(Cl)ccc1NNC(=O)c1c(C)noc1C	-7	-2	-9	-11	20	-14	x
O=S(=O)(O)c1ccc(N=Nc2ccccc2)cc1	-3	-3	17	9	-7	12	x
CCN(CC)c1ncnc2c1ncn2[C@H]1CN(Cc2ccccc2)C[C@@H](COC(C)=O)O1	x	x	x	9	x	x	x
COc1ccccc1Nc1ncccc1C(=O)O	-2	-5	6	0	-7	10	x
CCN1C(=O)/C(=C\C=C2/C=CC=CN2CC)SC1=S	19	-7	64*	54*	6	65*	122*
CCOc1cccc(/C=C/c2ccc3cccc(O)c3n2)c1OC	-5	-9	31	24	-9	43*	72*

Bioassay records from PubChem BioAssay.
